Results: ChEMBL document CHEMBL1149618, “Selection, synthesis, and structure-activity relationship of tetrahydropyrido[4,3-d]pyrimidine-2,4-diones as human GnRH receptor antagonists” (Bioorg Med Chem, 2007)
Calls of active or inactive are those of the source. No cut-off for these calls is given here.

Biological target: T1, Gonadotropin-releasing hormone receptor (Homo sapiens) (UniProt P30968)
T1 sequence (whole entry): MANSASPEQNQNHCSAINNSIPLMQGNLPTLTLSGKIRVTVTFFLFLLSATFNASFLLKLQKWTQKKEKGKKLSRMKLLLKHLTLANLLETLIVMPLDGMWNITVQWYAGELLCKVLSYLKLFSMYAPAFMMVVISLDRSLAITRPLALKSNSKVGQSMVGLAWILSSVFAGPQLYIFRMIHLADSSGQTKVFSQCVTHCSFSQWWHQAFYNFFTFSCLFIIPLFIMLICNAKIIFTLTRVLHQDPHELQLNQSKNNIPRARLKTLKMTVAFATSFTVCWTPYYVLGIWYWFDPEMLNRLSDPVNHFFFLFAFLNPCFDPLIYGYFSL
Test: (§1) Displacement of [125I]His5,D-Tyr6]GnRH from human cloned GnRH receptor transfected in COS7 cells
Format: cell-based
Settings: COS-7
Procedure, shortened: (§2)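 Competition binding against the radiolabelled GnRH agonist at the cloned human GnRH receptor, following a previously published method. Only compounds above 85% UV purity at 220 and 254 nm by LC–MS were assayed. Each compound was tested at least twice.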

Activity	SMILES
inactive	COc1ccccc1CN1CCc2c(c(=O)n(CCN(C)CCc3ccccn3)c(=O)n2Cc2c(F)cccc2F)C1

Biological target: T2, Gonadotropin-releasing hormone receptor (Homo sapiens, UniProt P30968)
T2 sequence (P30968 whole entry): T1 sequence (whole entry)
Test: as §1
Format: cell-based, COS-7
Settings: not given
Procedure, shortened: as §2

SMILES	Ki
CN(CCc1ccccn1)CCn1c(=O)c2c(n(Cc3c(F)cccc3F)c1=O)CCN(CCc1c[nH]c3ccccc13)C2	515 nM
Cc1ccc(CN2CCc3c(c(=O)n(CC4CCCCN4C)c(=O)n3Cc3c(F)cccc3F)C2)c(C)c1 (centres undefined)	1710 nM
Cc1cc(Cl)ccc1CN1CCc2c(c(=O)n(CCN(C)CCc3ccccn3)c(=O)n2Cc2c(F)cccc2F)C1	5 nM
Cc1c(CN2CCc3c(c(=O)n(CCN(C)CCc4ccccn4)c(=O)n3Cc3c(F)cccc3F)C2)sc2ccccc12	15 nM
Cc1c(CN2CCc3c(c(=O)n(CCN(C)CCc4ccccn4)c(=O)n3Cc3ccccc3F)C2)sc2ccccc12	80 nM
Cc1ccc(CN2CCc3c(c(=O)n(CC4CCCCN4)c(=O)n3Cc3c(F)cccc3F)C2)c(C)c1 (centres undefined)	> 10000 nM
Cc1ccc(CN2CCc3c(c(=O)n(CC4CCCCN4Cc4ccccc4)c(=O)n3Cc3c(F)cccc3F)C2)c(C)c1 (centres undefined)	945 nM
CN(CCc1ccccn1)CCn1c(=O)c2c(n(Cc3c(F)cccc3F)c1=O)CCN(Cc1ccncc1)C2	> 10000 nM
Cc1ccc(CN2CCc3c(c(=O)n(CC4CCCNC4)c(=O)n3Cc3c(F)cccc3F)C2)c(C)c1 (centres undefined)	2450 nM
COc1cccc(-n2c(=O)c3c(n(Cc4c(F)cccc4F)c2=O)CNCC3)c1	970 nM
Cc1ccc(CN2CCc3c(c(=O)n(CC4CCCN(Cc5ccccc5)C4)c(=O)n3Cc3c(F)cccc3F)C2)c(C)c1 (centres undefined)	160 nM
Cc1c(CN2CCc3c(c(=O)n(CCN(C)CCc4ccccn4)c(=O)n3Cc3c(F)cccc3C(F)(F)F)C2)sc2ccccc12	10 nM
Cc1c(CN2CCc3c(c(=O)n(CCN(C)CCc4ccccn4)c(=O)n3CC3CCCCC3)C2)sc2ccccc12	380 nM
Cc1ccc(CN2CCc3c(c(=O)n(CC4CCCCN4CC(C)C)c(=O)n3Cc3c(F)cccc3F)C2)c(C)c1 (centres undefined)	2590 nM
Cc1ccc(CN2CCc3c(c(=O)n(CC4CCCN(C5CCCC5)C4)c(=O)n3Cc3c(F)cccc3F)C2)c(C)c1 (centres undefined)	2580 nM
Cc1c(CN2CCc3c(c(=O)n(CCN(C)CCc4ccccn4)c(=O)n3C)C2)sc2ccccc12	> 10000 nM
COc1cccc(-n2c(=O)c3c(n(Cc4c(F)cccc4F)c2=O)CN(Cc2ccc(C)cc2)CC3)c1	> 10000 nM
Cc1ccc(CN2CCc3c(c(=O)n(CC4CCCN(C)C4)c(=O)n3Cc3c(F)cccc3F)C2)c(C)c1 (centres undefined)	> 10000 nM
Cc1ccc(CN2CCc3c(c(=O)n(CCN(C)CCc4ccccn4)c(=O)n3Cc3c(F)cccc3F)C2)c(C)c1	5 nM

SMILES	Ki
Cc1c(CN2CCc3c(c(=O)n(CCN(C)CCc4ccccn4)c(=O)n3Cc3ccccc3)C2)sc2ccccc12	305 nM
Cc1ccc(CN2CCc3c(c(=O)n(CC4CCCN(CC(C)C)C4)c(=O)n3Cc3c(F)cccc3F)C2)c(C)c1 (centres undefined)	> 10000 nM
Cc1c(CN2CCc3[nH]c(=O)n(CCN(C)CCc4ccccn4)c(=O)c3C2)sc2ccccc12	> 10000 nM
Cc1ccc(CN2CCc3c(c(=O)n(CCN(C)CC(C)C)c(=O)n3Cc3c(F)cccc3F)C2)c(C)c1	1800 nM
CN(CCc1ccccn1)CCn1c(=O)c2c(n(Cc3c(F)cccc3F)c1=O)CCNC2	> 10000 nM
O=c1c2c(n(Cc3c(F)cccc3F)c(=O)n1C[C@H]1CCCN1C1CCCC1)CCN(Cc1ccc(Cl)cc1)C2	1370 nM
Cc1ccc(CN2CCc3c(c(=O)n(CC4CCCN(CCc5ccccn5)C4)c(=O)n3Cc3c(F)cccc3F)C2)c(C)c1 (centres undefined)	600 nM
Cc1ccc(CN2CCc3c(c(=O)n(CCN(C)Cc4ccccn4)c(=O)n3Cc3c(F)cccc3F)C2)c(C)c1	180 nM
COc1cccc(-n2c(=O)c3c(n(Cc4c(F)cccc4F)c2=O)CN(Cc2ccncc2)CC3)c1	1580 nM
Cc1ccc(CN2CCc3c(c(=O)n(CC4CCCN(Cc5ccccn5)C4)c(=O)n3Cc3c(F)cccc3F)C2)c(C)c1 (centres undefined)	490 nM
COc1cccc(-n2c(=O)c3c(n(Cc4c(F)cccc4F)c2=O)CN(Cc2ccccc2OC)CC3)c1	980 nM
CN(CCc1ccccn1)CCn1c(=O)c2c(n(Cc3c(F)cccc3F)c1=O)CCN(Cc1ccc(-n3ccnc3)cc1)C2	> 10000 nM
COc1cccc(-n2c(=O)c3c(n(Cc4c(F)cccc4F)c2=O)CN(CCc2c[nH]c4ccccc24)CC3)c1	2200 nM
Cc1ccc(CN2CCc3c(c(=O)n(CC4CCCCN4C4CCCC4)c(=O)n3Cc3c(F)cccc3F)C2)c(C)c1 (centres undefined)	520 nM
COc1cccc(-n2c(=O)c3c(n(Cc4c(F)cccc4F)c2=O)CN(Cc2ccc(-n4ccnc4)cc2)CC3)c1	540 nM
CN(CCc1ccccn1)CCn1c(=O)c2c(n(Cc3c(F)cccc3F)c1=O)CCN(Cc1ccc(Cl)c(Cl)c1)C2	255 nM
Cc1ccccc1CN1CCc2c(c(=O)n(CCN(C)CCc3ccccn3)c(=O)n2Cc2c(F)cccc2F)C1	85 nM
Cc1ccc(CN2CCc3c(c(=O)n(CC4CCCCN4Cc4ccccn4)c(=O)n3Cc3c(F)cccc3F)C2)c(C)c1 (centres undefined)	25 nM
CN(CCc1ccccn1)CCn1c(=O)c2c(n(Cc3c(F)cccc3F)c1=O)CCN(Cc1nc3ccccc3n1C)C2	> 10000 nM

Results, then the compound that gave them:

Ki	SMILES
2410 nM	O=c1c2c(n(Cc3c(F)cccc3F)c(=O)n1C[C@@H]1CCCCN1CCc1ccccn1)CCN(Cc1ccc(Cl)cc1)C2
30 nM	CN(CCc1ccccn1)CCn1c(=O)c2c(n(Cc3c(F)cccc3F)c1=O)CCN(Cc1ccc(C(F)(F)F)cc1)C2
20 nM	O=c1c2c(n(Cc3c(F)cccc3F)c(=O)n1C[C@H]1CCCN1Cc1ccccn1)CCN(Cc1ccc(Cl)cc1)C2
17 nM	CN(CCc1ccccn1)CCn1c(=O)c2c(n(Cc3c(F)cccc3F)c1=O)CCN(Cc1ccc(Cl)cc1)C2
15 nM	CCSc1ccc(CN2CCc3c(c(=O)n(CCN(C)CCc4ccccn4)c(=O)n3Cc3c(F)cccc3F)C2)cc1
70 nM	CN(C)[C@@H](Cn1c(=O)c2c(n(Cc3c(F)cccc3F)c1=O)CCN(Cc1ccc(Cl)cc1)C2)c1ccccc1
30 nM	O=c1c2c(n(Cc3c(F)cccc3F)c(=O)n1C[C@H]1CCCCN1CCc1ccccn1)CCN(Cc1ccc(Cl)cc1)C2
35 nM	Cc1ccc(CN2CCc3c(c(=O)n(CCN(C)CCc4ccccn4)c(=O)n3Cc3c(F)cccc3F)C2)cc1
10 nM	O=c1c2c(n(Cc3c(F)cccc3F)c(=O)n1C[C@H]1CCCN1CCc1ccccn1)CCN(Cc1ccc(Cl)cc1)C2
300 nM	CN(CCc1ccccn1)CCn1c(=O)c2c(n(Cc3c(F)cccc3F)c1=O)CCN(Cc1ccc(C(C)(C)C)cc1)C2
20 nM	CCc1ccc(CN2CCc3c(c(=O)n(CCN(C)CCc4ccccn4)c(=O)n3Cc3c(F)cccc3F)C2)cc1
1400 nM	CCc1ccc(CN2CCc3c(c(=O)n(CCN(C)C)c(=O)n3Cc3c(F)cccc3F)C2)cc1
850 nM	CN(CCc1ccccn1)CCn1c(=O)c2c(n(Cc3c(F)cccc3F)c1=O)CCN(Cc1cccc(Cl)c1)C2
805 nM	CN(CCc1ccccn1)CCn1c(=O)c2c(n(Cc3c(F)cccc3F)c1=O)CCN(Cc1ccc(S(C)(=O)=O)cc1)C2
> 10000 nM	O=c1c2c(n(Cc3c(F)cccc3F)c(=O)n1C[C@H]1CCCN1)CCN(Cc1ccc(Cl)cc1)C2
1290 nM	COc1cccc(-n2c(=O)c3c(n(Cc4c(F)cccc4F)c2=O)CN(Cc2ccccc2)CC3)c1
10 nM	CSc1ccc(CN2CCc3c(c(=O)n(CCN(C)CCc4ccccn4)c(=O)n3Cc3c(F)cccc3F)C2)cc1
990 nM	CN(CCc1ccccn1)CCn1c(=O)c2c(n(Cc3c(F)cccc3F)c1=O)CCN(Cc1ccccc1)C2
100 nM	COc1ccc(CN2CCc3c(c(=O)n(CCN(C)CCc4ccccn4)c(=O)n3Cc3c(F)cccc3F)C2)cc1
45 nM	CN[C@@H](Cn1c(=O)c2c(n(Cc3c(F)cccc3F)c1=O)CCN(Cc1ccc(Cl)cc1)C2)c1ccccc1
